ChEMBL document CHEMBL4145447, “4-arylamidobenzyl substituted 5-bromomethylene-2(5H)-furanones for chronic bacterial infection” (Eur J Med Chem, 2018)
Activity calls are given as the source filed them. The calls are words filed in the database; no cut-off is given here.

Key:
[1] = tested on: Pseudomonas aeruginosa PAO1; experiment: Inhibition of Pseudomonas aeruginosa PAO1 GFP-fused quorum sensing rhlA at 10 uM measured every 15 mins up to 12 hrs by GFP reporter gene assay relative to control
In short: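 GFP reporter strains of P. aeruginosa PAO1 (lasB-, rhlA- or pqsA-promoter fused to unstable gfp(ASV)) grown overnight in LB at 37 °C, 200 rpm, 18 h, then diluted 1:100. Culture mixed 1:1 with compound diluted in LB from 10 mM DMSO stock (0.1% DMSO final). Fluorescence (ex 485/em 528 nm) read every 15 min at 37 °C for ≥12 h.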

[2] = Cytotoxicity against mouse RAW264.7 cells assessed as cell viability at 10 uM after 48 hrs by MTT assay relative to control; type: cell-based; conditions: read-out: Activity
In short: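 MTT viability: RAW264.7 cells (4 × 10^4/well) in DMEM + 10% FBS exposed to compounds diluted in DMEM for 48 h. MTT 0.5 mg/mL added for 4 h in the dark, formazan dissolved in DMSO, read at 570 nm. Viability = treated/medium-only control × 100; three independent experiments.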

RAW264.7 [3] = experiment: Anti-inflammatory activity in mouse RAW264.7 cells assessed as inhibition of LPS-induced TNF-alpha production by measuring TNF-alpha level at 10 uM preincubated for 2 hrs followed by LPS stimulation and measured after 6 hrs by ELISA (reference value: 11922 +/- 628.4 pg/ml); type: functional
RAW264.7 [4] = experiment: Anti-inflammatory activity in mouse RAW264.7 cells assessed as inhibition of LPS-induced TNF-alpha production by measuring TNF-alpha level at 10 uM preincubated for 2 hrs followed by LPS stimulation and measured after 12 hrs by ELISA (reference value: 21561.3 +/- 857 pg/ml); type: functional
RAW264.7 [5] = experiment: Anti-inflammatory activity in mouse RAW264.7 cells assessed as inhibition of LPS-induced TNF-alpha production by measuring TNF-alpha level at 10 uM preincubated for 2 hrs followed by LPS stimulation and measured after 24 hrs by ELISA (reference value: 24216 +/- 498.7 pg/ml); type: functional
RAW264.7 [6] = experiment: Anti-inflammatory activity in mouse RAW264.7 cells assessed as inhibition of LPS-induced IL-6 production by measuring […] level at 10 uM preincubated for 2 hrs followed by LPS stimulation and measured after 6 hrs by ELISA (reference value: 94.6 +/- 5.9 pg/ml); type: functional
RAW264.7 [7] = experiment: Anti-inflammatory activity in mouse RAW264.7 cells assessed as inhibition of LPS-induced IL-6 production by measuring […] level at 10 uM preincubated for 2 hrs followed by LPS stimulation and measured after 12 hrs by ELISA (reference value: 175.2 +/- 10.2 pg/ml); type: functional
[8] = target: T1, Peroxisome proliferator-activated receptor gamma (Mus musculus) (UniProt P37238); experiment: Agonist activity at PPARgamma in mouse RAW264.7 cells assessed as inhibition of LPS-induced NF-kB p65 phosphorylation at 10 uM preincubated for 1 hr followed by LPS stimulation and measured after 4 hrs by Western blot analysis; type: cell-based
T1 sequence (whole entry): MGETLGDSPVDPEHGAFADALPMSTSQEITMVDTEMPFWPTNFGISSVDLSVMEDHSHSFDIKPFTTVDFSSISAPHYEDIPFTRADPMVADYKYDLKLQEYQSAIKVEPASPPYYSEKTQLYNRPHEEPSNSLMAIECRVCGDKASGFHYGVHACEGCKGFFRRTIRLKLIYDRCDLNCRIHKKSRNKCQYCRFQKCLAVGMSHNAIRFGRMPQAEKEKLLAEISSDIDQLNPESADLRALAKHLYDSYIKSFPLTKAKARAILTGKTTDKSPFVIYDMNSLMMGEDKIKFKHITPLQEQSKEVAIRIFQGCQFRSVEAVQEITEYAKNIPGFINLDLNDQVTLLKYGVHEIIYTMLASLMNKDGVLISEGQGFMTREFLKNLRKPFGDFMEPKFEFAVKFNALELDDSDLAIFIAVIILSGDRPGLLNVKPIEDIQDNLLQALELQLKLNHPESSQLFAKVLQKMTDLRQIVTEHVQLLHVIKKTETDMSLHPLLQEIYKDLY
In short: (§1)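 Western blot: RAW264.7 cells (2 × 10^6/well) pretreated 1 h with compound (10 µM), antagonist GW9662 (5 µM) where stated, then LPS 500 ng/mL for 4 h. Lysis on ice with PMSF, BCA-normalised protein on SDS gels, PVDF transfer, milk block, phospho- and total-protein primary antibodies, HRP secondary, ECL detection. Densitometry normalised to internal control; n = 3.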

[9] = target: T1, Peroxisome proliferator-activated receptor gamma (Mus musculus); experiment: Agonist activity at PPARgamma in mouse RAW264.7 cells assessed as inhibition of LPS-induced MAPK p38 phosphorylation at Thr180/Tyr182 residues at 10 uM preincubated for 1 hr followed by LPS stimulation and measured after 4 hrs by Western blot analysis; type: cell-based; in short: as §1
[10] = target: T1, Peroxisome proliferator-activated receptor gamma (Mus musculus); experiment: Agonist activity at PPARgamma in mouse RAW264.7 cells assessed as inhibition of LPS-induced IkB-alpha phosphorylation at Ser32/36 residues at 10 uM preincubated for 1 hr followed by LPS stimulation and measured after 4 hrs in presence of PPARgamma antagonist GW9662 by Western blot analysis; type: cell-based; in short: as §1
[11] = target: T1, Peroxisome proliferator-activated receptor gamma (Mus musculus); experiment: Agonist activity at PPARgamma in mouse RAW264.7 cells assessed as inhibition of LPS-induced MAPK p38 phosphorylation at Thr180/Tyr182 residues at 10 uM preincubated for 1 hr followed by LPS stimulation and measured after 4 hrs in presence of PPARgamma antagonist GW9662 by Western blot analysis; type: cell-based; in short: as §1
Pseudomonas aeruginosa = experiment: Growth inhibition of Pseudomonas aeruginosa PAO1 at 5 to 100 uM measured every 15 mins up to 12 hrs; type: organism-based; conditions: in vitro
In short: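 Growth of P. aeruginosa PAO1 was run like the reporter assay. The overnight LB culture was diluted in fresh LB and mixed in equal parts with compound diluted in LB, then growth was monitored in 96-well plates.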

RAW264.7 [12] = experiment: Anti-inflammatory activity in mouse RAW264.7 cells assessed as inhibition of LPS-induced IL-6 production by measuring IL-6 level at 10 uM preincubated for 2 hrs followed by LPS stimulation and measured after 24 hrs by ELISA (reference value: 407.6 +/- 16.7 pg/ml)

O=C(C=Cc1ccccc1)Nc1ccc(CC2=CC(=O)O/C2=C/Br)cc1 showed an inhibition [1] of 12%, a viability at 48 h, 10 µM [2] of 104% and an Activity (RAW264.7 [3]) of 7750 pg/mL. The Activity (RAW264.7 [4]) was 15037.3 pg/mL, the Activity (RAW264.7 [5]) was 19550 pg/mL and the Activity (RAW264.7 [6]) was 19.6 pg/mL. For the same compound, the Activity (RAW264.7 [7]) was 75.3 pg/mL, the inhibition [8] was “Active” and the inhibition [9] was “Active”. For the same compound, the inhibition [10] was “inactive”, the inhibition [11] was “inactive” and the “growth inhibition (GI)” value (Pseudomonas aeruginosa) was “Non-Toxic”. The Activity (RAW264.7 [12]) was 158.2 pg/mL.

With O=C(Cc1ccc(F)cc1)Nc1ccc(CC2=CC(=O)OC2=CBr)cc1 the inhibition [1] was 14.7%, the viability at 48 h, 10 µM [2] was 97% and the Activity (RAW264.7 [3]) was 7524.7 pg/mL. It also gave an Activity (RAW264.7 [4]) of 13362.7 pg/mL, an Activity (RAW264.7 [5]) of 18322 pg/mL and an Activity (RAW264.7 [6]) of 17 pg/mL. For the same compound, the Activity (RAW264.7 [7]) was 66.3 pg/mL, the inhibition [8] was “Active” and the inhibition [9] was “Active”. The inhibition [10] was “inactive”, the inhibition [11] was “inactive” and the “growth inhibition (GI)” value (Pseudomonas aeruginosa) was “Non-Toxic”. For the same compound, the Activity (RAW264.7 [12]) was 145.2 pg/mL.
